From PubChem
Hits are enriched below; roughly 2.9% of the tested compounds scored in any of these assays.
FAS-TE inh: FAS thioesterase domain inhibitors, primary screen, biochemical, fluorescence intensity, uHTS; Fatty acid synthase (Homo sapiens), P49327; recombinant FAS-TE, OMFH fluorogenic substrate, fluorescence endpoint; inhibition, % at 15 µM; 360,000 tested, 0.67% active; AID 602261, 2012;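 active = compounds whose normalised, plate-corrected inhibition of enzyme fluorescence in the single-dose primary screen is 50% or more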;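 note: 0% = DMSO with enzyme and 100% = substrate without enzyme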
CaV13 FRET inh: Primary screen for inhibitors of IQ motif and Ca2+-dependent inactivation inhibitor domain binding in CACNA1D, Förster resonance energy transfer in living cells, … | inhibition, % at 12.3 µM | HEK cells, CFP/YFP FRET ICDI-IQ, plate reader, 10 min; percent FRET-ratio fall versus neutral wells | AID 743397 | 340,000 tested, 0.098% active;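 active = mean replicate inhibition of at least 30% and at least 1% of replicates passing that level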;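 note: 0% = median of the neutral control wells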
ADAM17 inh: ADAM17 inhibitors, primary screen, biochemical, QFRET; Disintegrin and metalloproteinase domain-containing protein 17 (Homo sapiens), P78536; recombinant ADAM17, EDANS/DABCYL FRET peptide cleavage; inhibition, % at 6.95 µM; 370,000 tested, 0.83% active;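 active = inhibition above the mean of compounds lying between control limits plus 3 SD, set per campaign, cut at about 8.5% in these data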;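 note: 0% = DMSO-only wells as the low control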
NRP1-CendR mod: modulators of CendR peptide binding to NRP-1, primary screen, biochemical, fluorescence polarization, uHTS; inhibition, % at 25 µM; AID 602438, 2012; 360,000 tested, 0.85% active; Neuropilin-1 (Homo sapiens), O14786; FAM-RPARPAR peptide binding to NRP-1;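 active = inhibition or corrected inhibition above about 18%, plus a signal ratio from 0.5 to 1.5, limit read from the data, passing the limit was not always enough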
ADAM10 inh: human ADAM10 inhibitors, primary screen, biochemical, QFRET, HTS. Disintegrin and metalloproteinase domain-containing protein 10 (Homo sapiens), O14672. recombinant ADAM10, EDANS/DABCYL FRET peptide cleavage, 3 h. inhibition, % at 7 µM. 370,000 tested, 0.62% active. AID 720582, 2013;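 active = inhibition above a per-campaign cutoff equal to the mean of compounds falling between control-based bounds plus 3 SD, cut at about 20% in these data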;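 note: 0% = DMSO wells while the 100% control is not disclosed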
Arr AP2 block: inhibitors of beta-arrestin/AP2 binding, primary screen, biochemical, GPCR trafficking, flow cytometry | beta-arrestin 1 C-terminal peptide binding to AP2 beta2-adaptin appendage (human) | FITC-arrestin peptide / GST-AP2 beads; AP2 beta2 appendage carries R879A mutation | inhibition, % at 10 µM | 340,000 tested, 0.31% active | AID 504490, 2011;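 active = inhibition above a set limit, near 3 SD of compounds lacking own fluorescence, cut at about 54% in these data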;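 note: plate controls were DMSO wells for no effect and 5 µM unlabelled arrestin peptide for full effect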
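Material – AP2 appendage R879A on GSH beads · Buffer or medium – PBS with 0.05% Tween 20 and 0.1% BSA · Probe or stimulus – fluorescein-tagged arrestin peptide at 50 nM final · Incubation – compound with beads 12 min RT, then probe 1 h RT · Detection – high-throughput flow cytometry of beads, ex 488, em 535 nm · Evaluation – percent response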
* marks the source's active call; other numbers are inactive results; i = inactive; · = no result given.

SMILES	FAS-TE inh	CaV13 FRET inh	ADAM17 inh	NRP1-CendR mod	ADAM10 inh	Arr AP2 block
O=C(NCCCc1ccccc1)O[C@@H]1CC[C@@]23CCCN2C(=O)CCC[C@H]3C1	·	·	1	·	5	·
CCn1c(=O)cc(SCC(=O)N2CCCCC2)c2ccccc21	-6	-5	-8	22*	-20	-1
COCc1cn([C@H]2C[C@@H]3O[C@H](CO)CC[C@@H]3O[C@@H]2CCc2ccc(-c3ccc(OC)cc3)cc2)nn1	·	·	1	·	7	·
CCCN1CCC(=O)N([C@H](CSc2ccc(Br)cc2)c2ccccc2)CC1	24	-8	1	24*	-3	5
COc1cccc(-c2cc(C(=O)Nc3ccc(N(C)C(C)=O)cc3)c3cc(Br)ccc3n2)c1	44	-5	8	3	20*	11
CCOC(=O)C1=CCN(S(=O)(=O)c2ccccc2Br)C1c1ccccc1 (stereo not given)	16	-6	-3	25*	-4	·
CN1CCC(=O)N([C@H](CSc2ccc(Br)cc2)Cc2ccccc2)CC1	0	-9	-6	4	-6	-4
C#CCNC(=O)C[C@H]1C[C@@]2(C(=O)OC)C(=C[C@H](C3CCCC3)O[C@@H]2C)N(CCC2=CCCCC2)C1=O	·	·	-1	·	4	·
CN(CC(=O)NNC(=O)c1cccnc1)S(=O)(=O)c1cc(Cl)ccc1Cl	-4	-1	2	40*	5	-4
Cc1ccc(S(=O)(=O)/N=C2\C=C(Nc3cccc(C(=O)O)c3)C(=O)c3ccccc32)cc1	15	-4	-2	45*	-2	19
O=C(CCCNC(=O)/C(=C\c1ccc(F)cc1)NC(=O)c1ccccc1)OCc1ccccc1	-1	-6	-5	31*	-24	-6
CCCC(c1nnnn1Cc1ccc(OC)cc1)N1CCC(C(N)=O)CC1 (stereo not given)	-5	-4	2	12	3	-4
O=c1ccsn1Cc1ccccc1	-4	·	-6	28*	3	-4
COc1cc2c(cc1OC)CN(C(=S)Nc1ccccc1)CC2	-3	-8	-10	20	-8	-5
COc1ccc(NS(=O)(=O)c2cc(NC(=O)c3ccc(F)cc3)ccc2OC)cc1	7	-4	8	2	14	-8
O=C(NCCc1ccccc1)c1ccc(Br)o1	-8	-5	-3	24*	9	10
CCCc1nnc(SCc2ccc(C(=O)OC)o2)n1N	-2	·	1	-8	3	-1
CC(C)c1ccc(NC(=O)CN2C(=O)NC3(CCCC3)C2=O)cc1	-2	-3	-3	24*	-9	0
O=C(COC(=O)c1ccccn1)c1ccc([N+](=O)[O-])cc1	7	-10	4	22*	-1	-12
O=C(NCc1cccnc1)[C@@H]1CC=C[C@@H]2CCN(Cc3ccccc3)C(=O)[C@@H]21	-11	-9	-3	32*	-2	2
COc1ccc(/C=C(/NC(=O)c2ccccc2)C(=O)N2CCCCC2)cc1OC	-4	-2	-3	28*	4	-5
CNc1ccc(-c2cccc([N+](=O)[O-])c2)cn1	3	-5	-2	0	-6	·
COc1ccc(/C=C/C(=O)N(C)Cc2cccs2)cc1S(=O)(=O)N1CCOCC1	9	-3	-5	35*	-4	20
c1cc2c(cc1Cn1cnnn1)OCO2	-6	-5	-2	22*	2	-4
Cn1nnnc1SCc1nnc(-c2ccccc2Br)o1	-5	·	-4	-2	0	-1
SMILES	FAS-TE inh	CaV13 FRET inh	ADAM17 inh	NRP1-CendR mod	ADAM10 inh	Arr AP2 block
CCOC(=O)c1cc2c(=O)n3cccc(C)c3nc2n(CC(C)C)c1=NC(=O)c1ccco1	45	44*	i	-28	i	1
CSc1nc(-c2cccs2)c(C#N)c(=O)[nH]1	-4	-9	-2	-25	-11	-1
NC(=O)C(c1ccc(Cl)cc1Cl)c1ncc(C(F)(F)F)cc1Cl (stereo not given)	14	-9	-3	23*	9	10
COc1ccc(CNC(=O)CCc2c[nH]c3ccccc23)cc1	-2	-3	0	27*	-1	26
COCCSc1nnc(NS(=O)(=O)c2ccccc2)s1	-8	0	-3	1	-2	2
CCOc1cc(NC(=S)NCCCN2CCOCC2)c(OCC)cc1NC(=O)c1cccs1	-2	-5	-1	24*	0	6
CC(C)[C@@H]1Cc2[nH][nH]c(=O)c2[C@H](c2ccc(F)cc2)O1	-5	-5	-5	-1	-6	·
COc1ccc(OC)c(S(=O)(=O)N(C)CC(=O)N2CCN(c3cccc(Cl)c3)CC2)c1	2	-1	-2	19*	7	0
Cc1nc2ccccc2n1CCC(=O)O	-8	-4	-5	33*	-6	12
Cc1ccc2nc(/C(C#N)=C/c3ccc(-c4ccccc4C(=O)O)o3)[nH]c2c1	-9	-76	-7	69	-7	4
COc1ccc(S(=O)(=O)N2CCCCC2c2cc(C(=O)NCc3cccnc3)no2)cc1 (stereo not given)	-4	-4	-2	-7	-2	·
CC(Oc1ccc2ccccc2c1)C(=O)N/N=C/c1cccnc1 (stereo not given)	-5	-5	-2	11	-1	-7
CCOC(=O)c1cccc(N2CC3CNC(=O)C2(C(=O)OC)N3C)c1 (stereo not given)	-9	-10	-31	21*	-130	0
